Jurkat viability: cytotoxic compounds reducing Jurkat cell viability; Jurkat E6.1 viability, ATP luminescence, 48 h; inhibition, % at 4 µM; 1.2% of 56,000 active; AID 463;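 active = inhibition above the mean inhibition of all tested compounds plus 3 SD, cut at about 28% in these data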
HEK293 NFkB inh: inhibitors of the PMA/ionomycin-induced NF-kB reporter in HEK293 cells | HEK-293 NF-kB luciferase reporter, luminescence | inhibition, % at 3 µM | 0.21% of 62,000 active | AID 465;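 active = inhibition above the mean of all tested compounds plus 3 SD, cut at about 40% in these data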
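System – HEK-293 cells with stable firefly luciferase reporter driven by four HIV NF-kB elements · Doses – one dose, 3 µM · Schedule – 1 h compound pre-incubation, 16 h PMA/ionomycin at 37 °C · Technique – luminescence from luciferase substrate reagent · Measure – percent inhibition normalized per plate to DMSO and reference-inhibitor controls · Replicates – tested once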
SF-1 act: activators of human nuclear receptor SF-1 | Q13285 | CHO-K1 Gal4-SF-1 LBD luciferase reporter; % increase over DMSO SF-1-specific signal | activation, % at 10 µM | 1.9% of 65,000 active | AID 522;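 active = activation above the mean activation of all tested compounds plus 3 SD, cut at about 50% in these data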
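Material: CHO-K1 cells with Gal4–hSF-1 LBD chimera plus Gal4-driven luciferase / Input: 4,000 CHO-K1 cells per well / Incubation: compound exposure 20 h at 37 °C / Signal: luminescence read 15 min after SteadyLite luciferase reagent, after room-temperature equilibration / Read-out: percent activation versus DMSO / Benchmarks: DMSO negative control and −SF1 background wells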
RORA act: RORA (human) activation. CHO-K1 Gal4-RORA LBD luciferase reporter, luminescence; percent increase over mock-subtracted basal signal. activation, % at 10 µM. 1.5% of 65,000 active;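 active = activation above the mean of all tested compounds plus 3 SD, cut at about 49% in these data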
Target sequence (P35398 whole entry, looked up, the tested form may be a part): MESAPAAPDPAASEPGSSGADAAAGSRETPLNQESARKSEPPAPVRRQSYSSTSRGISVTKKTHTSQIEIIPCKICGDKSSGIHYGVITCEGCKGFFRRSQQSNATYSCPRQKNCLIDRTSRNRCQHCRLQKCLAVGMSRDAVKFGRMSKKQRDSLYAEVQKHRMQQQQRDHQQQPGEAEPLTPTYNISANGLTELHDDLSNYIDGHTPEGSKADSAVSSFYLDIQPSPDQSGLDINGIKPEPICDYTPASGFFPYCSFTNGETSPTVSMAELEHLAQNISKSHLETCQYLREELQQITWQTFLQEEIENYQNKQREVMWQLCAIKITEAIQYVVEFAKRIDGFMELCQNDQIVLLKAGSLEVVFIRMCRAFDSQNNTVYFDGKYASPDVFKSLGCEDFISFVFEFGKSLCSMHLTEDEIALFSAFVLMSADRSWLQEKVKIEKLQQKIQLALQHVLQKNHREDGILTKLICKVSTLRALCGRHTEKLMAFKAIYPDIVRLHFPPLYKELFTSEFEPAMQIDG
Of the large screens only hits and unclear results are named; the others gave an inactive call. A selection: hits, their analogues and other compounds. The true share with any hit is near 3.9%.

CC1CCN(S(=O)(=O)c2ccc(NC(=O)CN3CCN(c4ccccc4)CC3)cc2)CC1	none
O=C(COc1ccc(-c2nnco2)cc1)NC1CCCc2ccccc21 (stereo unspecified)	none
O=C(COc1ccc(F)c(Cl)c1)c1ccc[nH]1	none
COC(=O)C(NC(=O)c1ccccc1)=C(C)C	none
COc1cccc(C(=O)Nc2ncc3c(n2)CC(c2ccc(OC)cc2OC)CC3=O)c1 (stereo unspecified)	Jurkat viability 43.4, SF-1 act 56.6
Cc1ccsc1C(=O)OCC(=O)Nc1sccc1C(N)=O	SF-1 act 74
Cc1cccc(-n2nc3c(c2NC(=O)c2ccc(Br)o2)CSC3)c1	none (no result: Jurkat viability)
CCOC(=O)c1sc(NCCNc2nc(C)c(C(=O)OCC)s2)nc1C	none
COc1ccccc1N=c1oc2cc(O)ccc2cc1C(N)=O	Jurkat viability 43
Cc1cccc(CCNC(=O)c2nnc(Cc3ccc(Cl)cc3)o2)c1	none
Cc1cccc2nc(Cn3c(=O)n(CCC(=O)NCc4ccco4)c(=O)c4ccccc43)cc(=O)n12	none
COc1ccc(/C=N/n2cnnc2SCCO)cc1OC	none
CCOC(=O)CNC(=O)c1cc(-c2ccc3c(c2)OCCO3)oc1C	none (no result: Jurkat viability)
COCc1nc(-c2ccc(-c3ccc(OC)cc3)nc2OC)no1	RORA act 49
CCOC(=O)c1sc(NC(=O)c2ccc(CC)s2)nc1C	SF-1 act 119, RORA act 72
O=C(c1ccc2c(c1)c(=O)oc1ccccc12)N1CCCCC1	RORA act 50
c1ccc(Nc2ncnc3c2oc2ccccc23)cc1	SF-1 act 65
COc1ccc(Nc2nc(C)cc(C)c2C(N)=O)c(OC)c1	none
CC1CCCCN1c1nnc(NC(=O)Cn2c(=O)oc3ccccc32)s1 (stereo unspecified)	none
CCOc1ccc(-c2cc(CCCC(=O)Nc3cccc(OC)c3)no2)cc1	Jurkat viability 90.6
CCC(=O)Nc1nc2ccccc2n1Cc1ccccc1	none
CCC1CCCCN1C(=O)CSc1nnc(-c2ccc(Cl)cc2)o1 (stereo unspecified)	none
CCOC(=O)CN(C(=O)CSc1nnc(COc2ccc(OC)cc2)n1C)c1ccccc1	none
C/C(NC(=O)c1ccccc1)=C1/C(=O)CC2C1C2(C)C (stereo unspecified)	RORA act 68.1
CS(=O)(=O)c1ccc2nc(NC(=O)c3ccco3)sc2c1	SF-1 act 74, RORA act 66
COc1ccc(C(=O)Nc2ccc(Cl)c(Cl)c2)c(OC)n1	RORA act 52
Cc1cccc(-n2ncc3c(N(C)C4CCCCC4)ncnc32)c1	HEK293 NFkB inh 62
Cc1ccc(OCCN2CCN(C(=O)CCC(=O)Nc3nnc(C)s3)CC2)cc1	none
CN(C)/C=N/c1cnc(C(=O)c2ccc(Cl)cc2)n1C	RORA act 75.6
Cc1cc(C(=O)CN2C(=O)c3ccccc3C2=O)c(C)n1C1CC1	SF-1 act 56
CCN1C=CC(=C2C(=O)c3ccccc3C2=O)C=C1	HEK293 NFkB inh 50
CCOC(=O)N1CCN(Cc2nc(-c3ccc(C)cc3)no2)CC1	none
Cc1noc(C)c1CSc1nc2ccccc2nc1NS(=O)(=O)c1ccc(Cl)cc1	Jurkat viability 76.1
CCOc1ccc2nc(SCC(=O)N3CCCCCC3)c(C#N)cc2c1	none
O=C(CSc1n[nH]c(-c2ccc(S(=O)(=O)N3CCCCC3)cc2)n1)Nc1nccs1	none
c1cc(Nc2ncnc3sccc23)cc(-c2nnc3n2CCCCC3)c1	none
Cc1cccc(N2CCN(C(=O)c3cc4c(=O)n(C)c5ccccc5c4n3C)CC2C)c1 (stereo unspecified)	none
COc1ccccc1-c1nc(-c2ccc(C)nc2OC)no1	SF-1 act 74.4
COC(=O)CSc1nc2cc3c(cc2cc1C#N)OCO3	none
O=C(NC1CC1)c1cc2c(s1)-c1ccccc1OC2	Jurkat viability 37.6
CCc1ccc(C(=O)NCc2cccs2)s1	SF-1 act 70.5
Cc1cc(=O)c2ccccc2[nH]1	none
COc1ccccc1-c1nc(-c2ccccn2)no1	none
CC(=O)Nc1ccc(S(=O)(=O)N2CCCc3ccccc32)cc1	Jurkat viability 81.6
C=CCSc1nncn1/N=C/c1ccc(OC)cc1	SF-1 act 83, RORA act 91
O=C(c1cc2nc3c(c(C(F)(F)F)n2n1)CCc1ccccc1-3)N1CCN2CCCC2C1 (stereo unspecified)	none
COC(=O)Cc1ccc(NC(=O)c2ccc(Br)o2)cc1	none
CC1(C)CNC(=O)c2sc(N3CCCCC3)nc2C1	RORA act 51
COCCCNc1oc(-c2ccccc2F)nc1C#N	SF-1 act 57
O=C(COc1ccc(Cl)cc1Cl)NC(=O)N1CCOCC1	none
Cc1ccccc1NC(=O)CN1C(=O)COc2ccc(Cl)cc21	none
CN(C)C(=O)CN(C)S(=O)(=O)c1ccc(Cl)cc1	none
CN(C)c1ccc(/C=C/c2ccncc2)cc1	RORA act 73.4
Cc1onc(-c2ccccc2Cl)c1C(=O)OCC(=O)N1CCCc2ccccc21	none
O=C(NCc1cccs1)c1cc2c(s1)-c1ccccc1OC2	RORA act 53.1
Cc1cc(C(=O)CSc2nnc(NCc3ccccc3)s2)c(C)n1C	Jurkat viability 34
CCOC(=O)CSc1nc2cc(C)cc(C)c2cc1C#N	none
CCOC(=O)CSc1nc2cc(OC)ccc2cc1C#N	SF-1 act 104, RORA act 68
CCOC(=O)CSc1nc2cc3c(cc2cc1C#N)OCO3	SF-1 act 66
CCC1(CC)C(=O)N=C2c3ccccc3C(=O)N21	none

Assay outcomes as filed in PubChem BioAssay.
